# Screening results as filed in PubChem.
# The list is not random: actives were taken first. Their share in the collection is about 2.1%.
# APJ antagonist = antagonists of human apelin receptor APJ, primary screen, CHO-K1 cells, beta-arrestin complementation, luminescence; P35414; inhibition, % at 20 µM; 330,000 tested, 0.32% active; AID 2521, 2010;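 active = inhibition above about 40% at 20 µM, limit read from the data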;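 note: cells challenged with 10 nM apelin-13 agonist together with compound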
# Target sequence (P35414 whole entry, looked up): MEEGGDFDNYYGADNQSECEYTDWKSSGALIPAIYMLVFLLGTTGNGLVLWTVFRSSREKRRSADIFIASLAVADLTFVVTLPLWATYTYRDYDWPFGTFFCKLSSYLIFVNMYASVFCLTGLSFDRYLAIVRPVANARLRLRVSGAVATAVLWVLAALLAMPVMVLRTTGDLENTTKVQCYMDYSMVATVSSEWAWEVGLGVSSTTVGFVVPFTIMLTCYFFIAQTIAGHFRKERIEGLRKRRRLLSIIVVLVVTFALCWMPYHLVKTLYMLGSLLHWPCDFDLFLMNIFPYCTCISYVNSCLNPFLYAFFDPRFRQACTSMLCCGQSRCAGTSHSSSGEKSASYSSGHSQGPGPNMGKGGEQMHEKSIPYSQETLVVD
# CXCR6 inh = CXCR6 receptor inhibitors, primary screen, cell-based, beta-arrestin, luminescence, CHO-K1 PathHunter, 1536-well | C-X-C chemokine receptor type 6 (Homo sapiens), O00574 | inhibition, % at 20 µM | 360,000 tested, 0.36% active; in the data active = inhibition above about 34%, passing the limit was not always enough;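 note: antagonist mode with CXCL16 agonist at 10 nM final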
# HTR2A ag = mouse Htr2a agonists via beta-arrestin recruitment, primary screen, cell-based, luminescence. 360,000 tested, 0.66% active. CHO-K1 mHTR2A beta-arrestin complementation; percent of 30 µM serotonin response. activation, % at 7.6 µM;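 active = activation above a run cutoff, the mean activation of all tested compounds plus 3 SD, cut at about 14% in these data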
# CCR6 antagonist = CCR6 receptor antagonists, primary screen, cell-based, CHO-K1, luminescence, beta-arrestin, uHTS. CHO-K1 CCR6 PathHunter beta-arrestin, CCL20-stimulated. inhibition, % at 20 µM. 340,000 tested, 0.49% active;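 active = compounds whose inhibition of the agonist-driven luminescence signal at 20 µM reaches about 50%, limit read from the data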;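 note: cells stimulated with CCL20 at 14 nM final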
# EBI2 antag = EBI2 receptor antagonists, beta-arrestin recruitment, primary screen, cell-based, luminescence, 7a,25-OHC stimulation, uHTS; 360,000 tested, 0.81% active; inhibition, % at 5 µM; G-protein coupled receptor 183 (Homo sapiens), P32249; AID 651636, 2012; 7a,25-OHC stimulated; in the data active = inhibition above about 38%;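 note: enzyme fragment complementation signal reports receptor beta-arrestin coupling in cells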
# APJ agonist = agonists of human apelin receptor APJ, primary screen, CHO-K1 cells, PathHunter beta-arrestin, luminescence; P35414; 0% DMSO wells, 100% apelin; activation, % at 20 µM; 330,000 tested, 0.11% active;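 active = activation more than six SD over the plate average, tested at 20 µM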
#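 assay system = CHO-K1 APJ beta-arrestin complementation cell line | input = cell density 1000 per well | dosing = compound 20 µM once, DMSO 1% | timing = compound 90 min 25 °C, reagent 1 h | measured by = luminescence from split beta-galactosidase complementation, Galacton Star/Emerald II substrate | read-out basis = APJ agonist activity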
# OPRM1 ag = OPRM1 agonists via beta-arrestin recruitment, confirmation, counter-screen for mouse HTR2A agonist project, cell-based, luminescence, single concentration. activation, % at 9.3 µM. U2OS OPRM1 beta-arrestin PathHunter; DMSO 0%, DAMGO 9.3 µM 100%. 2,300 tested, 5.3% active. shares compounds with HTR2A ag;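 active = mean activation above the mean of DMSO-only wells plus 3 SD, cut at about 0.5% in these data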
# HTR2A ag conf = mouse HTR2A agonists, beta-arrestin recruitment, confirmation, cell-based, luminescence, CHO-K1 PathHunter, triplicate; shares compounds with HTR2A ag; 2,300 tested, 19% active; activation, % at 7.6 µM; DMSO 0%, 30 µM serotonin 100%;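 active = mean activation across triplicates above the hit threshold derived in the original primary screen, cut at about 15% in these data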
# Hits are given with their value; - = inactive; . = not tested or not shown.
SMILES,APJ antagonist,CXCR6 inh,HTR2A ag,CCR6 antagonist,EBI2 antag,APJ agonist,OPRM1 ag,HTR2A ag conf
O=C1C=C(c2n[nH]nc2-c2ccccc2)C[C@@H](c2ccc(F)cc2)C1,.,-,15,.,-,.,-,-
Cc1ccc(S(=O)(=O)N2CCCCC2)cc1NC(=O)COC(=O)c1ccc(=O)[nH]c1,-,-,-,-,-,-,.,.
CC(=O)Nc1ccc(S(=O)(=O)N2CCN(CCc3ccccc3)CC2)cc1,-,-,-,-,-,-,.,.
O=C(NCc1ccc2c(c1)OCO2)C1CCC(CNc2c(N3CCCC3)c(=O)c2=O)CC1 (configuration not stated),-,-,14,-,-,-,-,-
CC(C)C[C@@H](CN1CCC[C@H]1CN1C(=O)C(=O)NC[C@@H]1Cc1ccccc1)N1C[C@H](Cc2ccccc2)N(CC2CCCCCC2)C(=O)C1=O,.,-,-,.,-,.,.,.
O=C(O)C1CC1C(=O)N1CCN(c2ccc(Cl)c(Cl)c2)CC1 (configuration not stated),-,-,35.5,-,-,-,-,18.6
CCOC(=O)c1cc2cc(OC)ccc2n1C1CCN(CCc2ccccc2)CC1,.,-,19.6,.,-,.,-,-
CC(C)Sc1nc2ccccc2n2cnnc12,-,-,-,-,-,-,.,.
Cc1cc(NC(=O)c2ccc3sc([C@@H]4O[C@H](CO)[C@H](O)[C@H](O)[C@H]4O)nc3c2)no1,.,-,21,.,-,.,-,-
CC(C(=O)Nc1sc2c(c1C#N)CCCCC2)N1C(=O)c2ccccc2C1=O (configuration not stated),-,-,24.7,-,-,-,-,-
Cc1occc1C(=O)N1CCN(c2ccc(Cl)c(Cl)c2)CC1,-,-,35.9,-,-,-,-,-
CC(C)(C)OC(=O)C[C@H]1C/C=C\C[C@H](CC(=O)N[C@H](CO)Cc2ccccc2)C(=O)N[C@H](Cc2ccccc2)COC1=O,-,-,-,-,-,-,.,.
COc1ccc2c(c1)OC(=O)CC2c1ccccc1OC (configuration not stated),.,-,16,-,-,.,-,-
CSc1ccc(CCNC(=O)CCc2nnc3ccc(N4CCCCC4)nn23)cc1,-,-,20.1,-,-,-,0.7,-
O=C(Cc1cccc(F)c1F)NC1CCCN(Cc2ccc(Cl)cc2)C1 (configuration not stated),-,-,-,-,-,-,.,.
c1ccc(N2CCN(c3nnc(Cc4cccnc4)c4ccccc34)CC2)nc1,-,-,17,-,-,-,-,-
Cc1nn(Cc2c(F)c(F)c(F)c(F)c2F)c(C)c1NC(=O)c1ccc(COc2ccc(Cl)cc2Cl)o1,-,-,-,-,-,-,.,.
CC1CCN(c2nnc(-c3cccs3)c3ccccc23)CC1,-,-,-,-,-,-,.,.
COc1ccc(OCC(=O)N/N=C2\CCc3ccccc32)cc1,-,-,-,-,-,-,.,.
COc1ccccc1NC(=O)CSc1nc(=O)n(Cc2ccncc2)c2c1CCCC2,-,-,-,-,-,-,.,.
CCCC[C@@H]1C=C(C(=O)O)[C@H](c2ccc3c(c2)OCO3)N1S(=O)(=O)c1ccc(C)cc1,-,-,15.8,-,-,-,1.3,-
COc1cc(OC)cc(C(=O)NCC(=O)N2CCC(C)CC2)c1,-,-,28,-,-,-,-,-
